Measurements: ChEMBL document CHEMBL1158902, “Polyprenylated benzophenones from Garcinia assigu and their potential cancer chemopreventive activities” (J Nat Prod, 2003)

Experiments:
Raji [1] = assay: Inhibition of TPA-induced EBV-early antigen activation in human Raji cells at 32 nmol after 48 hrs relative to TPA; format: cell-based; set-up: scale not given: the % may be the effect or the level left; details: human gammaherpesvirus 4
How it was run: (§1)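 Raji cells at 10^6 cells/mL were resuspended in RPMI 1640 with 10% FCS. Induction used 4 mM n-butyric acid plus 32 pmol TPA (20 ng/mL), with test compound added in DMSO. After 48 h at 37 °C, EA-positive cells were scored blind, at least 500 cells per assay. Activation is expressed as % of TPA-only control (100%) ± SD.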

Raji [2] = assay: Inhibition of TPA-induced EBV-early antigen activation in human Raji cells at 16 nmol after 48 hrs relative to TPA; format: cell-based; set-up: scale not given: the % may be the effect or the level left; details: human gammaherpesvirus 4; how it was run: as §1
Raji [3] = assay: Inhibition of TPA-induced EBV-early antigen activation in human Raji cells at 3.2 nmol after 48 hrs relative to TPA; format: cell-based; set-up: scale not given: the % may be the effect or the level left; details: human gammaherpesvirus 4; how it was run: as §1
Raji [4] = assay: Inhibition of TPA-induced EBV-early antigen activation in human Raji cells at 0.32 nmol after 48 hrs relative to TPA; format: cell-based; set-up: scale not given: the % may be the effect or the level left; details: human gammaherpesvirus 4; how it was run: as §1
[5] = Cytotoxicity against human Raji cells assessed as cell viability at 32 nmol after 48 hrs by trypan blue assay; format: cell-based; details: read-out: Activity
How it was run: (§2)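 Raji cells grown to 10^6 cells/mL, pelleted, and resuspended in RPMI 1640 with 10% FCS. Medium held 4 mM n-butyric acid, 32 pmol TPA (20 ng/mL, in DMSO) and test compound in DMSO. Incubated 48 h at 37 °C. Cell number and viability counted by hemocytometer with Trypan Blue; at least 60% survival required for a valid result.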

[6] = Cytotoxicity against human Raji cells assessed as cell viability at 16 nmol after 48 hrs by trypan blue assay; format: cell-based; details: read-out: Activity; how it was run: as §2
[7] = Cytotoxicity against human Raji cells assessed as cell viability at 3.2 nmol after 48 hrs by trypan blue assay; format: cell-based; details: read-out: Activity; how it was run: as §2
[8] = Cytotoxicity against human Raji cells assessed as cell viability at 0.32 nmol after 48 hrs by trypan blue assay; format: cell-based; details: read-out: Activity; how it was run: as §2
[9] = system: Radical scavenging activity; assay: Antioxidant activity assessed as DPPH radical scavenging activity; format: functional
How it was run: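 Test compound in ethanol mixed with 2 mL of 0.1 mM DPPH solution; held 30 min at room temperature, then absorbance at 520 nm read. EC50 estimated by probit transformation; IC50 as mean ± SD of five replicates.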

Row | IC50 [9] | Compound | Activity (Raji [1]) | Activity (Raji [2]) | Activity (Raji [3]) | Activity (Raji [4]) | viability at 48 h, 32 nmol [5] | viability at 48 h, 16 nmol [6] | viability at 48 h, 3.2 nmol [7] | viability at 48 h, 0.32 nmol [8]
1 | > 100 µM | COc1cc(C(=O)C2=C3OC(C)(C)[C@@H](CC=C(C)C)C[C@@]34C[C@@H](CC=C(C)C)C(C)(C)[C@@](CC=C(C)C)(C2=O)C4=O)ccc1O | 18.5% | 60.1% | 89% | 100% | 60% | > 80% | > 80% | > 80%
2 | > 100 µM | C=C(C)[C@@H](CC=C(C)C)C[C@@]12C[C@@H](CC=C(C)C)C(C)(C)[C@@](CC=C(C)C)(C(=O)C(C(=O)c3ccc(O)c(OC)c3)=C1O)C2=O | 19.7% | 54.9% | 88.1% | 100% | 60% | > 80% | > 80% | > 80%
3 | 13.3 µM | CC(C)=CC[C@H]1C[C@@]23C[C@@H](CC=C(C)C)C(C)(C)[C@@](CC=C(C)C)(C(=O)C(C(=O)c4ccc(O)c(O)c4)=C2OC1(C)C)C3=O [CAMBOGIN] | 17.7% | 56% | 87.1% | 100% | 60% | > 80% | > 80% | > 80%
4 | > 100 µM | CC(C)=CC[C@@H]1C[C@@]2(CC=C(C)C)C(=O)[C@](CC=C(C)C)(C(=O)C(C(=O)c3ccccc3)=C2O)C1(C)C [CLUSIANONE] | 17.4% | 53.7% | 87.7% | 100% | 60% | > 80% | > 80% | > 80%
5 | – | CC1(C)[C@@H](O)CC[C@]2(C)[C@H]3C(=O)C=C4[C@@H]5C[C@@](C)(C(=O)O)CC[C@]5(C)CC[C@@]4(C)[C@]3(C)CC[C@@H]12 [ENOXOLONE] | 15.6% | 54.3% | 100% | 100% | > 80% | > 80% | > 80% | –
6 | 10.2 µM | C=C(C)[C@@H](CC=C(C)C)C[C@@]12C[C@@H](CC=C(C)C)C(C)(C)[C@@](CC=C(C)C)(C(=O)C(C(=O)c3ccc(O)c(O)c3)=C1O)C2=O [GARCINOL] | 14.4% | 47% | 84.9% | 100% | 60% | > 80% | > 80% | > 80%
7 | – | O=C(c1ccc(O)c(O)c1)c1c(O)cc(O)cc1O [MACLURIN] | 0% | 52.7% | 80.2% | 94.3% | 70% | > 80% | > 80% | > 80%
8 | 22.8 µM | VITAMIN E | – | – | – | – | – | – | – | –
